In ChEMBL document CHEMBL4428071 (J Med Chem, 2016):
Activity calls are given as the source filed them. The calls are words filed in the database; no cut-off is given here.

How the values were obtained:
[1] = Cmax in Sprague-Dawley rat at 1 mg/kg, iv measured up to 8 hrs post dosing; format: ADME, organism-based; design: dose 1 mg/kg, route intravenous; settings: in vivo
Outline: (§1)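 Male Sprague-Dawley rats, 8 weeks old, fasted overnight; iv dosing from a 1 mg/mL solution in 5% DMSO/40% PEG400/55% saline. Jugular-vein blood (~0.2 mL, heparinised) taken at 1, 5, 15, 30 min and 1, 2, 4, 6, 8 h; plasma held at -80 °C until analysis; n=3.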

[2] = Half life in Sprague-Dawley rat at 1 mg/kg, iv measured up to 8 hrs post dosing; format: ADME, organism-based; settings: in vivo; outline: as §1
[3] = test system: Mast/stem cell growth factor receptor Kit (Homo sapiens), P10721 [T670I]; assay: Inhibition of […] cKIT T670I mutant in human GIST-5R cells assessed as cell growth inhibition after 72 hrs by cell titer-glo assay; format: cell-based
[4] = Tmax in Sprague-Dawley rat at 1 mg/kg, iv measured up to 8 hrs post dosing; format: ADME, organism-based; settings: in vivo
Outline: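 Male Sprague-Dawley rats, 8 weeks old, fasted overnight, dosed at 1 mg/kg iv from a 1 mg/mL stock in 5% DMSO/40% PEG400/55% saline. About 0.2 mL jugular blood taken into heparin at 1 min to 8 h. Plasma held at -80 °C until analysis. n = 3, mean reported.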

[5] = test system: Mast/stem cell growth factor receptor Kit (Homo sapiens), P10721 [N822K]; assay: Inhibition of TEL-fused cKIT N822K mutant (unknown origin) expressed in mouse BA/F3 cells assessed as cell growth inhibition after 72 hrs by cell titer-glo assay; format: cell-based
Outline: (§2)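 Cells seeded at 3000 per well and exposed to serial compound dilutions for 72 h. Viability read by CellTiter-Glo luminescence and normalised to DMSO controls; mean of three independent measurements. BaF3 lines kept IL-3-free in RPMI 1640/10% FBS after retroviral transduction and puromycin selection. GIST lines grown in DMEM/10% FBS.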

[6] = target: T1, Mast/stem cell growth factor receptor Kit (Homo sapiens, UniProt P10721); assay: Inhibition of wild type cKIT in human GIST-T1 cells assessed as downregulation of ERK phosphorylation at T202//204 after 1 hr by Western blot analysis; format: cell-based
Outline: (§3)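 GIST-T1 cells in DMEM with 10% FBS were exposed to serially diluted compound for 1 h, then lysed. Lysates were analysed by western blot with phospho-specific antibodies against AKT (Ser473), ERK1/2 (Thr202/Tyr204) and S6 ribosomal protein (Ser235/236), each alongside its total protein.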

[7] = target: T1, Mast/stem cell growth factor receptor Kit; assay: Inhibition of wild type cKIT autophosphorylation at Y823 in human GIST-T1 cells at 100 nM after 1 hr by Western blot analysis; format: cell-based
Outline: (§4)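 GIST-T1 or GIST-5R cells in DMEM with 10% FBS were treated with serially diluted compound for 1 h. Cells were then lysed and analysed by western blotting.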

[8] = target: T2, Mast/stem cell growth factor receptor Kit (Homo sapiens, UniProt P10721, T670I); assay: Inhibition of cKIT T670I mutant autophosphorylation at Y703 in human GIST-5R cells at 0.1 to 3 uM after 1 hr by Western blot analysis; format: cell-based; outline: as §4
[9] = target: Platelet-derived growth factor receptor beta (Homo sapiens) (UniProt P09619); assay: Inhibition of partial length human PDGFRbeta expressed in bacterial expression system assessed as activity remaining at 1 uM by kinome scan assay
[10] = target: T1, Mast/stem cell growth factor receptor Kit; assay: Ratio of sunitinib IC50 to compound IC50 for TEL-fused cKIT (unknown origin) expressed in mouse BA/F3 cells; format: cell-based
[11] = Apparent volume of distribution in Sprague-Dawley rat at 1 mg/kg, iv measured up to 8 hrs post dosing; format: ADME, organism-based; settings: in vivo, read-out: Vz; outline: as §1
[12] = target: Cyclin-dependent kinase-like 3 (Homo sapiens) (UniProt Q8IVW4); assay: Inhibition of partial length human CDKL3 expressed in bacterial expression system assessed as activity remaining at 1 uM by kinome scan assay
[13] = target: Receptor-type tyrosine-protein kinase FLT3 (Homo sapiens) (UniProt P36888); assay: Inhibition of TEL-fused partial length human FLT3 expressed in mouse BA/F3 cells after 72 hrs by cell titer-glo assay; format: cell-based; outline: as §2
[14] = test system: Mast/stem cell growth factor receptor Kit (Homo sapiens), P10721 [D816V]; assay: Inhibition of TEL-fused cKIT D816V mutant (unknown origin) expressed in mouse BA/F3 cells assessed as cell growth inhibition after 72 hrs by cell titer-glo assay; format: cell-based; outline: as §2
[15] = target: T2, Mast/stem cell growth factor receptor Kit; assay: Inhibition of cKIT T670I mutant autophosphorylation at Y719 in human GIST-5R cells at 0.1 to 3 uM after 1 hr by Western blot analysis; format: cell-based; outline: as §4
Homo sapiens [16] = species: Homo sapiens; assay: Inhibition of TEL-fused cKIT L567P mutant (unknown origin) expressed in mouse BA/F3 cells assessed as cell growth inhibition after 72 hrs by cell titer-glo assay; format: cell-based; outline: as §2
GISTT1 = assay: Induction of apoptosis in human GISTT1 cells assessed as increase in cleaved PARP levels after 24 hrs by Western blot analysis; format: functional, cell-based
Outline: (§5)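 GIST-T1 or GIST-5R cells in DMEM with 10% FBS were exposed to serially diluted compound for 24 h. Apoptosis was assessed by western blot with PARP and GAPDH antibodies.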

BaF3 = assay: Antitumor activity against TEL-fused cKIT T670I mutant expressing mouse BA/F3 cells allografted in nu/nu mouse assessed as tumor growth inhibition dosed daily via intaperitoneal route after 10 days; format: functional, organism-based
Outline: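 Female nu/nu mice, 5 weeks old at purchase, given 1 million BaF3-TEL-cKIT-T670I cells in PBS/Matrigel 1:1 subcutaneously on the right flank. At tumour volume 200–400 mm3, randomised into groups of 7 and dosed IP daily for 10 days (25, 50, 100 mg/kg/d or vehicle: 0.5% methylcellulose/0.4% Tween80 in water). Tumour volume (W2×L/2) and body weight recorded daily.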

[17] = target: Macrophage colony-stimulating factor 1 receptor (Homo sapiens) (UniProt P07333); assay: Inhibition of TEL-fused partial length human CSF1R expressed in mouse BA/F3 cells after 72 hrs by cell titer-glo assay; format: cell-based; outline: as §2
[18] = Cytotoxicity mouse BA/F3 cells assessed as cell growth inhibition after 72 hrs by cell titer-glo assay; format: cell-based, BaF3; outline: as §2
[19] = target: T2, Mast/stem cell growth factor receptor Kit; assay: Inhibition of cKIT T670I mutant in human GIST-5R cells assessed as downregulation of S6 phosphorylation at S235/236 after 1 hr by Western blot analysis; format: cell-based; outline: as §4
[20] = target: T1, Mast/stem cell growth factor receptor Kit; assay: Inhibition of His-tagged cKIT (unknown origin) expressed in Sf9 cells using Poly(4:1 Glu, Tyr) peptide as substrate after 1 hr by ADP-glo kinase assay
[21] = Apparent clearance in Sprague-Dawley rat at 1 mg/kg, iv measured up to 8 hrs post dosing; format: ADME, organism-based; settings: in vivo, read-out: CL(app) (converted); outline: as §1
[22] = target: T1, Mast/stem cell growth factor receptor Kit; assay: Inhibition of wild type cKIT in human GIST-T1 cells assessed as downregulation of AKT phosphorylation at S473 after 1 hr by Western blot analysis; format: cell-based; outline: as §3
Homo sapiens [23] = species: Homo sapiens; assay: Induction of apoptosis in human GIST5R cells assessed as increase in cleaved PARP levels after 24 hrs by Western blot analysis; format: functional, cell-based; outline: as §5
[24] = AUC (0 to t) in Sprague-Dawley rat at 1 mg/kg, iv measured up to 8 hrs post dosing; format: ADME, organism-based; design: time < 8 hr, dose 1 mg/kg, route intravenous; settings: in vivo; outline: as §1
[25] = target: T1, Mast/stem cell growth factor receptor Kit; assay: Ratio of imatinib IC50 to compound IC50 for TEL-fused cKIT (unknown origin) expressed in mouse BA/F3 cells; format: cell-based

T2 sequence (P10721 26-976 T670I limits assumed): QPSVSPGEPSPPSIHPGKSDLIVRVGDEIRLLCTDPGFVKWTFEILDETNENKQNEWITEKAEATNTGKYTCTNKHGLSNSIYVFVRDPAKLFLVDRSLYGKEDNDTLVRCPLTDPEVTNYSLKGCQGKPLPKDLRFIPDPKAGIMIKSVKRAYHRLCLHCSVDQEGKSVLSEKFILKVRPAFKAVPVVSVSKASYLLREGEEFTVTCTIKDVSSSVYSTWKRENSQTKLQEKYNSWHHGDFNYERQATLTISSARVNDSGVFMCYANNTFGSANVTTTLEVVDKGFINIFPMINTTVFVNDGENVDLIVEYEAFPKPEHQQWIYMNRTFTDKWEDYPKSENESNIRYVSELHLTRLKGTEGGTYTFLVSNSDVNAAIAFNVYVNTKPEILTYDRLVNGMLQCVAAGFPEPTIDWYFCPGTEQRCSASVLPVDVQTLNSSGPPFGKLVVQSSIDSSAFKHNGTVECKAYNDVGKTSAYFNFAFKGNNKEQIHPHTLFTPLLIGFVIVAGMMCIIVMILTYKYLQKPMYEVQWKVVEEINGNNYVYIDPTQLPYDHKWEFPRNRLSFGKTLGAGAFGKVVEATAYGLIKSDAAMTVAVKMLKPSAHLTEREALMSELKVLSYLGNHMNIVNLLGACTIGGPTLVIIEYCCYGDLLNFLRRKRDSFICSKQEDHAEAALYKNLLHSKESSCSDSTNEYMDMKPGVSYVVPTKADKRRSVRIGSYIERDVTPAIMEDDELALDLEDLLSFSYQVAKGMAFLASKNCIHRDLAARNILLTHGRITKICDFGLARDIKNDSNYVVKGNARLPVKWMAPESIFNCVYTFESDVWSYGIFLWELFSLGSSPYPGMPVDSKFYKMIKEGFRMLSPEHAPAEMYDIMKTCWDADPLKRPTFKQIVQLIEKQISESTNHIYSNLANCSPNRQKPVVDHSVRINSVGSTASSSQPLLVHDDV
T1 sequence (P10721 whole entry): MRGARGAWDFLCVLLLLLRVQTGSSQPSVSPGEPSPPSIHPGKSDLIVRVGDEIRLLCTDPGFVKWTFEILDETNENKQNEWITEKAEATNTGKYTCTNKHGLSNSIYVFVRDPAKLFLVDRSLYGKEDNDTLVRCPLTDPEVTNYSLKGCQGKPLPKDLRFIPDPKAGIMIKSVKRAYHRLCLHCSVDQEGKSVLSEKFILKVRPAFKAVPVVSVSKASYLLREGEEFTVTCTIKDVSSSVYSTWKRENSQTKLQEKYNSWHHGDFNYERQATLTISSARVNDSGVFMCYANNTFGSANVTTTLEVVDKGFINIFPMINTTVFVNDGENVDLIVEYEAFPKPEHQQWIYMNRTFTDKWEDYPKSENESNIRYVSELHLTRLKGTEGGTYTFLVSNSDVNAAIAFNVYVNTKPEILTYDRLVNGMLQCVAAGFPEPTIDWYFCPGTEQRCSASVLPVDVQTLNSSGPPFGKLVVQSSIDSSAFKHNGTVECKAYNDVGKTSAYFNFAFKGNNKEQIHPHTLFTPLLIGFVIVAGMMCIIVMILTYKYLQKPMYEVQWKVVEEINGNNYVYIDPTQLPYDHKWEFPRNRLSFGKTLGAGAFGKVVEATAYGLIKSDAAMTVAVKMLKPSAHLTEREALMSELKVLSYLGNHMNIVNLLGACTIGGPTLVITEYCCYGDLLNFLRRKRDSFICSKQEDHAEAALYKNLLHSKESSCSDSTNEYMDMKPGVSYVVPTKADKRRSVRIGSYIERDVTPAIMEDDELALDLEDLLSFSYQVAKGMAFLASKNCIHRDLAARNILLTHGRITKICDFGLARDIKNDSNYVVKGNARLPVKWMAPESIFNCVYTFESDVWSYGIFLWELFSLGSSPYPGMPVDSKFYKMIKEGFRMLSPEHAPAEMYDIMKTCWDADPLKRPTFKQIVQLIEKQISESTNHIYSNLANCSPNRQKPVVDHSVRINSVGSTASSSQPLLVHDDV
Chain of Receptor-type tyrosine-protein kinase FLT3 (Homo sapiens) (P36888 whole entry, the tested form may be a part): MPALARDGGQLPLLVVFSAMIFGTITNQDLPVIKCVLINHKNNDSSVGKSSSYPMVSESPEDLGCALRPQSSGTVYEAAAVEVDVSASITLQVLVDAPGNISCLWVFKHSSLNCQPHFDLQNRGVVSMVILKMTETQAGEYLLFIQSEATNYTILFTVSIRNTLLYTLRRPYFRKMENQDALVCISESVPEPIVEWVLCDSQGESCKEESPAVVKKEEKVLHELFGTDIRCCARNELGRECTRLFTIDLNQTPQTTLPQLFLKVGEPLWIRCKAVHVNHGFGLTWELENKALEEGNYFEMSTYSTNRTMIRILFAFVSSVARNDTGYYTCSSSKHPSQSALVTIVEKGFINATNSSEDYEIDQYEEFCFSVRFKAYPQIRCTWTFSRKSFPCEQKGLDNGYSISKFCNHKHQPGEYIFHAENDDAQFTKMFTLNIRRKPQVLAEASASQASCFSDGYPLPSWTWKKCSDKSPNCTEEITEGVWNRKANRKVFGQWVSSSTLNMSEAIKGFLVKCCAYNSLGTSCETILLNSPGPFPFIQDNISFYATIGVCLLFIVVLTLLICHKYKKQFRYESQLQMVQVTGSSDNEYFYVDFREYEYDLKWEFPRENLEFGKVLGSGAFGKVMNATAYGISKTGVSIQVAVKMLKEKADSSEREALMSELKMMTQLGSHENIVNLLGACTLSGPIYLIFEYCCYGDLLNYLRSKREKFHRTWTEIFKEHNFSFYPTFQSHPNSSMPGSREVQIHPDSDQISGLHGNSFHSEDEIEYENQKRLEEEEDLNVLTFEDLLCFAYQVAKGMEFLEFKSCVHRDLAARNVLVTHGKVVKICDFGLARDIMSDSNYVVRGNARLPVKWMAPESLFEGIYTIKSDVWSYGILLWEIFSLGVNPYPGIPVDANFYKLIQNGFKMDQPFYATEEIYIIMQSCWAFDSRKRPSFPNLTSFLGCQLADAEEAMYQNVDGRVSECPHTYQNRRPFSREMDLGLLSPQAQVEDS
Chain of Mast/stem cell growth factor receptor Kit (Homo sapiens), P10721 [N822K] (P10721 whole entry N822K, the tested form may be a part): as the sequence (P10721 whole entry) above, with N822K counted along it
Chain of Cyclin-dependent kinase-like 3 (Homo sapiens) (Q8IVW4 whole entry, looked up, the tested form may be a part): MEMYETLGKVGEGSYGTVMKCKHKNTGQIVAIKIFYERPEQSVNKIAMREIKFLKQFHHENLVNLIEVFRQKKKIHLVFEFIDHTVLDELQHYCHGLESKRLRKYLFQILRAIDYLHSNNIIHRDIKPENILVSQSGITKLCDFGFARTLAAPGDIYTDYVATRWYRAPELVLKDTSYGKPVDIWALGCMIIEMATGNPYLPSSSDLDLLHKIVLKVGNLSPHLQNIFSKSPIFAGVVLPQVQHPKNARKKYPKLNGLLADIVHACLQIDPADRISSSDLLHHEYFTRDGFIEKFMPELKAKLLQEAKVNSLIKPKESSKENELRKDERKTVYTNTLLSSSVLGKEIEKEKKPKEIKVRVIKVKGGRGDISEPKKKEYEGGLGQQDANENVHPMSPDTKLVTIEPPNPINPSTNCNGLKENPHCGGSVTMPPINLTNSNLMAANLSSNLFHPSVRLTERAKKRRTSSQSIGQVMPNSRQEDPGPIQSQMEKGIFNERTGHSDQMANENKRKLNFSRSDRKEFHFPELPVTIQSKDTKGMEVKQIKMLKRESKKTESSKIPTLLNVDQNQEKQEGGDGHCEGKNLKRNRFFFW
Chain of Mast/stem cell growth factor receptor Kit (Homo sapiens), P10721 [T670I] (P10721 whole entry T670I): as the sequence (P10721 whole entry) above, with T670I counted along it
Chain of Mast/stem cell growth factor receptor Kit (Homo sapiens), P10721 [D816V] (P10721 whole entry D816V, the tested form may be a part): as the sequence (P10721 whole entry) above, with D816V counted along it
Chain of Platelet-derived growth factor receptor beta (Homo sapiens) (P09619 whole entry, the tested form may be a part): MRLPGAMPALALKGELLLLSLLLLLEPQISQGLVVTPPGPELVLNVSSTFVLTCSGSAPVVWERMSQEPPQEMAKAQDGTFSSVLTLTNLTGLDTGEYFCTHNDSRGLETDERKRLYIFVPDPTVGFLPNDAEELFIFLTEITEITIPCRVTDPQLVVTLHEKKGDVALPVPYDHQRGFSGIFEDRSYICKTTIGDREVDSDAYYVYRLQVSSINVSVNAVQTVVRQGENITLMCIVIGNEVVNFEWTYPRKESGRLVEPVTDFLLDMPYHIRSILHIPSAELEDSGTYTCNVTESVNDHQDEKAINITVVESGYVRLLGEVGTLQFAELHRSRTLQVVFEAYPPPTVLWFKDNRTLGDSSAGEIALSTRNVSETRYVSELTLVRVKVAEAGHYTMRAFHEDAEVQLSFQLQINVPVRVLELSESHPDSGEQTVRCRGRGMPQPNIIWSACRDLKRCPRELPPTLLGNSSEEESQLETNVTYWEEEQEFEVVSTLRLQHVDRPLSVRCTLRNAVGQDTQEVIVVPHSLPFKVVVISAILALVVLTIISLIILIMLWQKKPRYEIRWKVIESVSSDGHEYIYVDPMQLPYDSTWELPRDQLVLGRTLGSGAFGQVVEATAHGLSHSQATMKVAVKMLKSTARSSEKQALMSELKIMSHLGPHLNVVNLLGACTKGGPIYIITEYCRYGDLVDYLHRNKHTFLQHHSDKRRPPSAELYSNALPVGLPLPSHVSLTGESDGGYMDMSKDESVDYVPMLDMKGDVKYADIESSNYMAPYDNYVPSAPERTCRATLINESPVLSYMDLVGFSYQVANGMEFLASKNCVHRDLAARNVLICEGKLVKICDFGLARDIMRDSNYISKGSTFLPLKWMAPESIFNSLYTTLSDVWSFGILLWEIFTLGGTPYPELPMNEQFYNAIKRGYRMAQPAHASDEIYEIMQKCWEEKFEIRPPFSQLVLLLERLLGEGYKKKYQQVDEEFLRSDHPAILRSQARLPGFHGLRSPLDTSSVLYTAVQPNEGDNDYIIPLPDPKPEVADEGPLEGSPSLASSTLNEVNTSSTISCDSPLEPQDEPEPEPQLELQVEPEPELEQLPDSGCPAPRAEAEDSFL

With `CCC(=O)NCC1CCN(c2ccc(NC(=O)Nc3cccc(Oc4ccnc5cc(OC)c(OC)cc45)c3)cc2C(F)(F)F)CC1` as the compound, how does the Cmax [1] read?
Its Cmax is 2560 ng/mL.

What about the half-life [2] of the same compound?
Its half-life is 2.04 h.

What about the GI50 [3] of the same compound?
Its GI50 is 26 nM.

And the Tmax [4]?
The Tmax was 1.02 min.

What about the GI50 [5] of the same compound?
Its GI50 is 40 nM.

And the EC50 [6]?
The EC50 was < 100 nM.

And the inhibition [7]?
The inhibition was “Active”.

And the EC50 [8]?
Its EC50 is < 100 nM.

And the Activity [9]?
The Activity was 0%.

What about the Ratio IC50 [10] of the same compound?
The Ratio IC50 was 2.

What about the Vd [11] of the same compound?
Its Vd is 7.91 L/kg.

And the Activity [12]?
The Activity was 0.3%.

And the GI50 [13]?
Its GI50 is 99 nM.

What about the GI50 [14] of the same compound?
Its GI50 is 670 nM.

What about the EC50 [15] of the same compound?
The EC50 was < 100 nM.

What about the GI50 (Homo sapiens [16]) of the same compound?
Its GI50 is 23 nM.

And the Activity (GISTT1)?
The Activity was “Dose-dependent effect”.

What about the TGI (BaF3) of the same compound?
Its TGI is “Dose-dependent effect”.

What about the GI50 [17] of the same compound?
The GI50 was 110 nM.

And the GI50 at 72 h [18]?
Its GI50 at 72 h is > 10000 nM.

And the EC50 [19]?
Its EC50 is < 100 nM.

What about the IC50 [20] of the same compound?
Its IC50 is 33 nM.

And the clearance [21]?
Its clearance is 46 mL/min/kg.

What about the EC50 [22] of the same compound?
The EC50 was < 100 nM.

What about the Activity (Homo sapiens [23]) of the same compound?
The Activity was “Dose-dependent effect”.

And the AUCt [24]?
The AUCt was 377 ng·h/mL.

And the Ratio IC50 [25]?
The Ratio IC50 was 10.
